# Sampled rows, rich in hits. Any-hit rate of the full collection: about 2.6%.
# UCH37 DUB inh: blocks the human deubiquitinase UCH37; Q9Y5K5; purified proteasome/UCH37, Ub-AMC cleavage fluorescence; inhibition, % (test concentration not listed); hit rate 0.33% among 330,000; AID 588478;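 active means mean inhibition over replicate wells above about 20%, limit read from the data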;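 further: 0% = compound-free wells with enzyme and 100% = wells lacking proteasome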
# Target sequence (Q9Y5K5 whole entry, looked up): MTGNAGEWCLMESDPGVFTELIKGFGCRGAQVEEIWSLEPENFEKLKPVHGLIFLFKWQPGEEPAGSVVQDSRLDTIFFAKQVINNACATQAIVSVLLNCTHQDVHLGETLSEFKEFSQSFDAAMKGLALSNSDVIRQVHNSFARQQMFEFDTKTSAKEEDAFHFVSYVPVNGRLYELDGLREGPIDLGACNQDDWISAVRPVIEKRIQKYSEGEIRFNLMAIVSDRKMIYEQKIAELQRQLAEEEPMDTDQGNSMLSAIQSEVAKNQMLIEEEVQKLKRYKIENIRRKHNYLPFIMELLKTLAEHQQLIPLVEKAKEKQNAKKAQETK
#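 System: Proteasome-associated human UCH37 deubiquitinase; Input: 0.15 nM proteasome in added enzyme buffer; Also added: Ub-AMC substrate from 1 µM stock; Incubation: 30 min compound-proteasome preincubation then 25 min substrate reaction, room temperature; Detection: fluorescence, ex 355 nm, em 460 nm; Read-out: % inhibition of Ub-AMC cleavage fluorescence; Benchmarks: no-proteasome and no-compound wells.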
# SIRT5 block: blocks human SIRT5 desuccinylation of peptide; Q9NXA8; Purified SirT5, succinyl-peptide AMC, trypsin-coupled fluorescence; inhibition, % at 15 µM; hit rate 1.1% among 330,000; AID 652115; in the data active means inhibition above about 15%
# NSD2 HMT inh: NSD2 (human) methyltransferase inhibition. O96028. NSD2 peptide methylation, AlphaScreen, 120 min. inhibition, % at 12.5 µM. hit rate 0.54% among 310,000. AID 743445; in the data active means inhibition above about 50%
# FGF22 binding-1: FGF22 (human) thermal shift binding; hit rate 1.5% among 340,000; recombinant FGF22 thermal shift, SYPRO orange fluorescence; percent of sucrose octasulfate shift, DMSO zero; activity (Tm shift, normalised), % at 9.99 µM;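 active means mean Tm shift, scaled 0 neutral to 100 positive control, at about 1.3% or above, every replicate too, limit read from the data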
# Casp6 inh: caspase-6 (human) enzyme inhibition | purified caspase-6, Z-VEID-R110 cleavage fluorescence | inhibition, % at 12.5 µM | hit rate 0.53% among 350,000 | AID 686996;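 active means mean inhibition across replicates at least about 35%, with every replicate also reaching that limit, limit read from the data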;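 further: 0% = median of neutral control wells and 100% = no fluorescence left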
# Target sequence (P55212 24-179 limits assumed): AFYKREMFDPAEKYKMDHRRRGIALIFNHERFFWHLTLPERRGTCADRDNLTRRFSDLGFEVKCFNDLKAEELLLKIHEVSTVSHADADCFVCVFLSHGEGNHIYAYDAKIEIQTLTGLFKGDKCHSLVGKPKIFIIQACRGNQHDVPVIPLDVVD
# Target sequence (P55212 194-293 limits assumed): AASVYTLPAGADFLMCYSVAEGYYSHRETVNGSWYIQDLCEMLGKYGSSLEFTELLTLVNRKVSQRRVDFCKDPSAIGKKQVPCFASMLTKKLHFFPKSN
# FGF22 binding-2: FGF22 (human) binding in thermal shift; hit rate 2% among 1,000; recombinant FGF22 thermal shift, SYPRO orange fluorescence; shares compounds with FGF22 binding-1; thermal shift activity, °C (ΔTm) at 38 µM; AID 720646;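 active means fitted rise in melting shift crosses a set limit at or below the top valid dose tested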
# FGF22 TSA: FGF22 (human) binding by thermal shift. shares compounds with FGF22 binding-1. Thermal shift assay, SYPRO orange, melting temperature shift. Tm shift (activity), % at 38 µM. 50 tested, under 10 active. AID 743017;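 active means compounds whose fitted dose curve of melting temperature shift rises past a set threshold within the tested doses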
# TSA no protein: shows thermal shift signal without protein, FGF22 counter-screen. AID 743019. shares compounds with FGF22 binding-1. hit rate 2% among 1,000. compound-only SYPRO orange thermal shift counter-screen, no protein. AC50, µM (titrated, usually from 38 µM);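 active means rising signal whose fitted curve reaches the 0.54 level within the top valid dose, showing a melting point, actives reach about 13 µM in these data; inactive means the rest, including activity in the opposite direction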; further: value is where the raw curve crosses a fixed level and not half-maximal
# Numbers without * were called inactive; i = inactive; nt = no result shown; [ ] = another dose, or the depositor's remark.
SMILES,UCH37 DUB inh,SIRT5 block,NSD2 HMT inh,FGF22 binding-1,Casp6 inh,FGF22 binding-2,TSA no protein,others
CCCNC(=O)N1C[C@@H](C)[C@H](OC)CN(C)C(=O)c2cc(NC(=O)CC)ccc2OC[C@@H]1C,nt,-0.2,nt,-0.2,1.5,nt,nt,
Cc1ccc(S(=O)(=O)N(C)C[C@H]2Oc3ncc(Br)cc3C(=O)N([C@@H](C)CO)C[C@H]2C)cc1,nt,-2.5,nt,5.3*,6.6,0.113[42 µM],i,
O=C(C[C@@H]1C[C@@H]2c3cc(NC(=O)C4CCOCC4)ccc3O[C@@H]2[C@H](CO)O1)NCC1CC1,nt,0.7,nt,nt,-2.7,nt,nt,
CO[C@@H]1CN(C)C(=O)c2ccc(NS(=O)(=O)c3ccc(Oc4ccccc4)cc3)cc2OC[C@H](C)NC[C@@H]1C,nt,1.8,nt,1.2*,-3.9,0.167[42 µM],i,
O=C(C[C@@H]1C[C@H]2c3cc(NC(=O)C4CCC4)ccc3O[C@H]2[C@@H](CO)O1)NCc1cc(F)ccc1F,nt,7.3,nt,28.1*,0.1,-0.028[42 µM],i,
Cc1ccc(-c2ccc([C@H]3[C@@H](CO)N4C(=O)CN(C(=O)c5ccc(F)cc5)C[C@@H]34)cc2)cc1,nt,2.2,nt,1.8*,4.9,0.118,i,
CCC(=O)N1CC2(CCN(Cc3nccs3)CC2)c2c(n(C)c3cc(OC)ccc23)[C@@H]1CO,nt,nt,nt,1.3*,nt,0.144,i,
CCC(=O)N1[C@H](CO)[C@@H]2c3ccccc3N(C(=O)c3ccccc3F)C[C@@H]21,nt,1.3,nt,-0.3,0.7,nt,nt,
O=C(N/N=C/c1c(O)ccc2ccccc12)c1[nH]ncc1Br,nt,4.2,-3.6,1.3*,-2.4,-0.32,i,
C[C@H](CO)N1C[C@H](C)[C@@H](CN(C)C(=O)c2ccccc2F)Oc2ncc(-c3ccc(F)cc3)cc2C1=O,nt,-2.9,nt,-0.1,-1.1,nt,nt,
C[C@@H]1CN([C@H](C)CO)C(=O)CCCn2cc(nn2)CO[C@@H]1CN(C)Cc1ccc(C(=O)O)cc1,nt,-5.1,nt,-0.4,-1.4,nt,nt,
COc1ccc(C)cc1NS(=O)(=O)c1ccc(NS(=O)(=O)c2ccc(NC(C)=O)cc2)cc1,1.3,2.5,-1.2,2.9*,1.4,-0.008,i,FGF22 TSA=0.1
O=C(O)c1[nH]c2ccc(Br)cc2c1CCN1C(=O)c2cccc([N+](=O)[O-])c2C1=O,5.1,2.9,-1.6,3.0*,2.5,nt,i,
O=C(CCN1CCCCC1)N[C@@H]1CC[C@H](CCNS(=O)(=O)c2ccc(F)cc2)O[C@H]1CO,nt,-4.8,nt,1.7*,-0.1,-0.187,i,
CC(=O)N1[C@H](CO)[C@H](c2ccccc2)[C@H]1CN(C(=O)c1cccc(F)c1)C(C)C,nt,2.4,nt,1.7*,-2.0,0.123,i,
COc1ccc(/C=C/C(=O)OCC(=O)c2ccc[nH]2)cc1,0.7,-0.3,-0.7,-0.3,1.2,nt,nt,
Fc1ccc(C=NNc2nccnc2Cl)cc1,8.6,nt,nt,nt,nt,nt,nt,
C[C@H](CO)N1C[C@H](C)[C@@H](CN(C)C)Oc2ncc(-c3cccnc3)cc2C1=O,nt,8.1,nt,1.7*,-3.9,0.075[42 µM],i,
CCC(=O)N1[C@H](CNC(=O)CN(C)C)[C@H](c2ccc(C3=CCCC3)cc2)[C@@H]1CO,nt,0.9,nt,0.4,-2.2,nt,nt,
CS(=O)(=O)Nc1ccc2c(c1)[C@@H]1C[C@H](CC(=O)NCCc3ccccc3)O[C@@H](CO)[C@@H]1O2,nt,-1.2,nt,1.4*,1.0,-0.079,i,
C/C=C/c1ccc2c(c1)O[C@H](CN(C)Cc1ccc(F)cc1)[C@H](C)CN([C@H](C)CO)S2(=O)=O,nt,8.3,nt,-0.1,-0.7,nt,nt,
COc1ccc(N(C)S(=O)(=O)c2cccc(C(=O)Nc3ccc(N4CCOCC4)cc3)c2)cc1,4.8,1.8,nt,2.3*,2.1,0.116,i,
O=[N+]([O-])c1ccc(CSc2nnc(Cc3ccccc3)o2)cc1,1.6,-2.8,-0.7,1.4*,-1.5,0.023,i,
CCOCCCNS(=O)(=O)c1ccc(NC(=O)c2ccccc2)cc1,2.2,-5.2,-0.5,1.8*,1.8,0.028,i,
COc1cc([N+](=O)[O-])ccc1NC(=O)Nc1ccc2c(c1)OCCO2,3.5,4.5,-1.3,1.7*,0.4,0.073,i,
SMILES,UCH37 DUB inh,SIRT5 block,NSD2 HMT inh,FGF22 binding-1,Casp6 inh,FGF22 binding-2,TSA no protein,others
CC(C)(C)NC(=O)/C=C/c1cccs1,4.5,-1.5,-2.2,0.1,1.6,nt,nt,
O=S(=O)(N[C@H]1CC[C@@H](CCn2cc(C3(O)CCCC3)nn2)O[C@@H]1CO)c1ccc(Cl)cc1,nt,-2.0,nt,-0.2,0.9,nt,nt,
CCCOc1ccc(C(O)C(CN2CCOCC2)c2ccccc2)cc1 (stereo not given),2.9,-7.4,7.8,nt,-1.8,nt,nt,
COc1ccc(C#Cc2ccc3c(c2)[C@@H]2[C@@H](CCN2S(=O)(=O)c2ccccc2F)[C@@H](CO)N3C)cc1,nt,nt,nt,0.2,nt,nt,nt,
Cc1noc(C)c1S(=O)(=O)Nc1ccc2c(c1)C(=O)N([C@H](C)CO)C[C@H](C)[C@H](CN(C)Cc1ccc(C(F)(F)F)cc1)OCCCC[C@@H](C)O2,nt,4.5,nt,0.3,3.0,nt,nt,
O=C(c1ccc2c(c1)OCO2)N1CC(=O)N2[C@@H](CO)[C@H](c3ccc(C#CCC4CCCC4)cc3)[C@@H]2C1,nt,13.3,nt,1.8*,3.2,-0.027,i,
Cc1[nH]c2ccccc2c1C(=O)NS(=O)(=O)Nc1ccc(Cl)cc1,0.2,-6.3,-5.9,1.6*,-0.1,-0.191,i,FGF22 TSA=-0.2
CCOC(=O)c1sc2ncc([N+](=O)[O-])cc2c1N,5.9,-4.9,1.1,0.0,0.0,nt,nt,
Cc1ncc(CN2CCN(CCc3ccccc3)C(CCO)C2)s1 (stereo not given),0.2,-2.8,nt,42.8,-4.8,nt,nt,
C[C@H](NC(=O)C[C@@H]1C=C[C@H](NC(=O)CN2CCOCC2)[C@@H](CO)O1)c1ccccc1,nt,3.9,nt,-0.6,-3.6,nt,nt,
CO[C@@H]1CN(C)C(=O)c2ccc(NS(=O)(=O)c3ccc(-c4ccccc4)cc3)cc2OC[C@H](C)NC[C@H]1C,nt,nt,nt,-0.5,3.0,nt,nt,
NC(=O)NC(=O)COC(=O)c1cccnc1Nc1ccccc1F,-12.7,-4.2,11.2,0.2,-2.0,nt,nt,
O=C(NCC1CC1)c1onc(CSc2ccc(F)cc2)c1C(=O)NCC1CC1,3.9,-4.7,nt,37.0*,2.7,-0.124,10.6µM*,
CNC(=O)C[C@@H]1CC[C@@H]2[C@H](COc3ccc(NC(=O)Nc4ccc(F)cc4)cc3C(=O)N2C)O1,nt,-1.4,nt,0.0,-2.0,nt,nt,
COCC(=O)N1CC2(C1)[C@H](c1ccccc1)[C@@H](CO)N2C(=O)NC1CCCC1,nt,-0.4,nt,1.3*,2.0,0.018,i,
O=C(CNc1n[nH]c(=O)[nH]c1=O)N/N=C/c1ccccc1,nt,-0.3,nt,0.0,1.9,nt,nt,

# Screening results from PubChem.
